In publication PMC3143825 (Bioorganic & medicinal chemistry, 2011):

What was measured:
[1] = tested on: Hsp90 from SKBr3 cellular extracts; assay: Fluorescence polarization; assay type: binding; conditions: for IC50: read-out: IC50, binding affinity for Hsp90, Hsp90 from SKBr3 cellular extracts, displacement of GM-cy3B (6 nM), 4°C, 24 h
[2] = molecular target: Cell surface Hsp90 in MV4-11 leukemia cells (Homo sapiens, UniProt P07900); assay: Flow cytometry detection of cell surface Hsp90; assay type: cell-based; conditions: MV4-11 cells, 2 h at 37°C, SA-PE staining; D-biotin as control
[3] = tested on: c-Kit and IGF-IR in MDA-MB-468 cells; assay type: cell-based; conditions: 5 μM, 24 h
Summary of the method: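 MDA-MB-468 breast cancer cells kept in DME/F12 with 10% FBS, 1% L-glutamine and 1% penicillin/streptomycin at 37°C under 5% CO₂. Grown to 60–70% confluence, then exposed to test compound for 24 h. Lysed in 50 mM Tris pH 7.4, 150 mM NaCl, 1% NP-40. 10–50 μg protein run on SDS-PAGE and blotted to nitrocellulose. Probed with anti-IGF-IR (1:1000) and anti-c-Kit (1:200), then HRP secondary (1:3000), with ECL detection.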

| IC50 [1] [µM] | SMILES | detection of cell surface Hsp90 [2] | fold loss in potency as compared to SNX-2112 ([1]; FP assay, SKBr3 extract) [fold] | steady-state levels of c-Kit and IGF-IR [3] |
| --- | --- | --- | --- | --- |
| 0.0671 | Nc1ncnc2c1nc(Sc1cc3c(cc1I)OCO3)n2CCCNCCOCCOCCOCCNC(=O)CCCC[C@@H]1SC[C@@H]2NC(=O)N[C@@H]21 [Compound 7] | can detect Hsp90 expression on the surface of leukemia cells |  |  |
| 0.0224 | CC(C)NCCCn1c(Sc2cc3c(cc2I)OCO3)nc2c(N)ncnc21 [PU-H71, reference compound] |  |  | reduction in the steady-state levels |

The remaining lines, values behind:

| SMILES | IC50 [1] [µM] | detection of cell surface Hsp90 [2] | fold loss in potency as compared to SNX-2112 ([1]; FP assay, SKBr3 extract) [fold] | steady-state levels of c-Kit and IGF-IR [3] |
| --- | --- | --- | --- | --- |
| CCNC(=O)c1noc(-c2cc(C(C)C)c(O)cc2O)c1-c1ccc(CNCCCCCCN)cc1 [Compound 10, 4-(4-((6-Aminohexylamino)methyl)phenyl)-5-(2,4-dihydroxy-5-isopropylphenyl)-N-ethylisoxazole-3-carboxamide] | 0.007 |  |  |  |
| CC1(C)CC(=O)c2c(C(F)(F)F)nn(-c3ccc(C(N)=O)c(N[C@H]4CC[C@H](N)CC4)c3)c2C1 [Compound 18, 2-(trans-4-Aminocyclohexylamino)-4-(6,6-dimethyl-4-oxo-3-(trifluoromethyl)-4,5,6,7-tetrahydro-1H-indazol-1-yl)benzamide] | 0.21 |  | ~14 |  |
| CC1(C)CC(=O)c2c(C(F)(F)F)nn(-c3ccc(C(N)=O)c(N[C@H]4CC[C@H](NC(=O)CCCCCN)CC4)c3)c2C1 [Compound 20, 2-(trans-4-(6-Aminohexanamido)cyclohexylamino)-4-(6,6-dimethyl-4-oxo-3-(trifluoromethyl)-4,5,6,7-tetrahydro-1H-indazol-1-yl)benzamide] | 0.0247 |  |  |  |
| CCNC(=O)c1noc(-c2cc(C(C)C)c(O)cc2O)c1-c1ccc(CN2CCOCC2)cc1 [NVP-AUY922, reference compound] | 0.0041 |  |  |  |
